Screens deposited in PubChem BioAssay by Broad Institute.
Only a selection was taken, and hits are over-represented in it overall.
IDH1 mut inh: IDH1 R132H (human) inhibition; inhibition, % at 10 µM; hit rate 0.18% among 70,000; AID 624101; IDH1 R132H reductase, diaphorase/resazurin fluorescence, 60 min; in the data active = inhibition above about 34%; inconclusive = no clear call, values can overlap the other calls; inactive = below about 11%;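 also: 0% = DMSO and 100% = no enzyme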
Target sequence (O75874 whole entry R132H): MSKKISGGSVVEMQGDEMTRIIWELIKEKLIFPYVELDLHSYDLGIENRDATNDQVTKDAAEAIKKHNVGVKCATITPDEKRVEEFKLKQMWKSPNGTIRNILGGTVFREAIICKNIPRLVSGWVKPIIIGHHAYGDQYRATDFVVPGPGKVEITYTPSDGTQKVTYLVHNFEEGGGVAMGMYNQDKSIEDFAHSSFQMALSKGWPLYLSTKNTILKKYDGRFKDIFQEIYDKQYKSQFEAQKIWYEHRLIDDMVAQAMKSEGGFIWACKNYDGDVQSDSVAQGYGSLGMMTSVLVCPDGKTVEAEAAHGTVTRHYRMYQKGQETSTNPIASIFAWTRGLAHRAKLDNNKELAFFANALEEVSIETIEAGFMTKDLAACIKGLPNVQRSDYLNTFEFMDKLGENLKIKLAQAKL
T cruzi growth-1: inhibitors of T. cruzi proliferation. T. cruzi beta-gal in NIH3T3, GalScreen luminescence, 90 h. inhibition, % at 8.34 µM. hit rate 5.9% among 77,000;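 active = mean inhibition above about 93%, with at least 55% of replicates each passing it, limit read from the data, passing the limit was not always enough; inconclusive = only one of those two conditions holds; inactive = neither condition holds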
GASC1 inh: blocks human GASC-1 (KDM4C) demethylase activity | Q9H3R0 | GST-KDM4C 2-372, H3K9me3 peptide, LANCE TR-FRET | inhibition, % at 12.5 µM | hit rate 0.15% among 96,000 | AID 720574;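 active = mean replicate inhibition above about 25%, with at least 55% of replicates also reaching it, limit read from the data, passing the limit was not always enough; inconclusive = only one of those two conditions met; inactive = neither condition met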
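Material: GST-tagged GASC-1 (JMJD2C) catalytic fragment, aa 2-372. Input: enzyme final amount 10 nM. Medium: HEPES buffer, pH 7.5, plus ascorbate. Reagent: H3K9me3 peptide substrate, Fe(II), 2-oxoglutarate. Doses: single dose. Times: reaction 30 min RT, detection step 1 h RT. Measured by: LANCE TR-FRET. Evaluation: Fall in 671/618 emission ratio as inhibition.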
T cruzi growth-2: inhibitors of T. cruzi proliferation; T. cruzi beta-gal in NIH3T3, GalScreen luminescence, 90 h; hit rate 72% among 5,600; shares compounds with T cruzi growth-1; inhibition, % at 8.35 µM; AID 651739;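 active = mean replicate inhibition above about 95% and at least 55% of replicates individually reaching it, limit read from the data; inconclusive = only one of the two criteria is met; inactive = neither criterion is met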
T cruzi growth-3: inhibitors of T. cruzi proliferation | shares compounds with T cruzi growth-1 | T. cruzi beta-gal in NIH3T3, GalScreen luminescence, 90 h | inhibition, % at 2.09 µM | hit rate 21% among 5,600 | AID 651740;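 active = mean inhibition above about 95%, with at least 55% of replicates also reaching it, limit read from the data; inconclusive = meets just one of the two conditions; inactive = meets neither condition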;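 also: plate controls were neutral control median for no effect and positive control median for full effect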
NIH3T3 tox: kills mouse NIH/3T3 fibroblasts; hit rate 14% among 5,600; NIH/3T3 viability, CellTiter-Glo ATP luminescence, 90 h; shares compounds with T cruzi growth-1; cytotoxicity (signal decrease), % at 8.35 µM;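 active = mean signal decrease across replicates above about 35% based on untreated-well scatter, with enough replicates individually passing, limit read from the data; inconclusive = no rule stated though some were filed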;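 also: 0% = median of neutral control wells and 100% = median of positive control wells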
3T3 cytotox 2: kills mouse NIH/3T3 fibroblasts; shares compounds with T cruzi growth-1; NIH/3T3 viability, CellTiter-Glo ATP luminescence, 90 h; inhibition, % at 24.9 µM; hit rate 56% among 5,600; AID 651744;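 active = mean loss of cell viability signal at or above a set limit, and enough replicates individually reaching it; inconclusive = meets only the mean limit or only the replicate share; inactive = meets neither condition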;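 also: 0% = median of neutral control wells and 100% = median of positive control wells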
The depositor's hits bear a star; ? = inconclusive; nt = no result given.

SMILES	IDH1 mut inh	T cruzi growth-1	GASC1 inh	T cruzi growth-2	T cruzi growth-3	NIH3T3 tox	3T3 cytotox 2
C[C@@H]1CN([C@@H](C)CO)C(=O)c2cccc(NC(=O)NC3CCCCC3)c2O[C@@H]1CN(C)Cc1ccccc1	2	-97	-2	nt	nt	nt	nt
COc1ccc(S(=O)(=O)Nc2ccc3c(c2)C(=O)N([C@@H](C)CO)C[C@H](C)[C@@H](CN(C)S(=O)(=O)c2ccc(F)cc2)OCCCC[C@@H](C)O3)cc1	0	72	2	nt	nt	nt	nt
C/C=C/c1ccc([C@@H]2[C@@H](CO)N3CCCCN(C(=O)Nc4cc(F)ccc4F)C[C@@H]23)cc1	nt	79	-2	nt	nt	nt	nt
COC(=O)C(CCCN=C(N)N)NC(=O)CCCc1c(-c2ccccc2)[nH]c2c(F)cc(F)cc12 (centres undefined)	-1	nt	nt	nt	nt	nt	nt
CN1CCCCN2[C@H](CO)[C@H](c3ccc(-c4cccnc4)cc3)[C@@H]2C1	nt	?	0	76	33	2	-13
COc1ccccc1NC(=O)N1CCCCN2[C@H](C1)[C@@H](c1ccc(-c3cccc(C)c3)cc1)[C@@H]2CO	nt	77	-1	nt	nt	nt	nt
C[C@H]1CN([C@@H](C)CO)S(=O)(=O)c2ccc(/C=C/c3ccccc3)cc2O[C@@H]1CN(C)Cc1cncnc1	0	122*	1	100*	104*	69*	97*
C[C@H]1CN([C@@H](C)CO)S(=O)(=O)c2ccc(Br)cc2O[C@@H]1CN(C)C(=O)C1CCCCC1	nt	103*	-2	32	-14	-12	42*
C[C@@H]1CCCCO[C@H](CN(C)C(=O)CCCN(C)C)[C@@H](C)CN([C@H](C)CO)C(=O)c2cc(NC(=O)c3ccccc3)ccc2O1	3	99*	2	23	-38	-11	9
COc1ccccc1NC(=O)c1c(NCc2ccc(C)o2)sc2c1CCC2	1	nt	nt	nt	nt	nt	nt
CO[C@H]1CN(C)C(=O)c2ccc(NC(=O)c3cnccn3)cc2OC[C@H](C)N(CCc2ccccc2)C[C@H]1C	0	66	1	nt	nt	nt	nt
C[C@@H]1CN([C@H](C)CO)C(=O)c2cc(NS(C)(=O)=O)ccc2O[C@@H](C)CCCCO[C@@H]1CN(C)C(=O)CCCN(C)C	nt	100*	1	54	0	18	-2
Cc1cc(OCC(=O)Nc2cccnc2)cc(C)c1Cl	0	nt	nt	nt	nt	nt	nt
CO[C@@H]1CN(C)C(=O)c2ccc(NC(=O)NC3CCCCC3)cc2OC[C@@H](C)N(CCc2ccccc2)C[C@H]1C	0	118*	0	110*	51	22	10
CO[C@H]1CN(C)C(=O)c2ccc(NC(=O)NC(C)C)cc2OC[C@H](C)N(C(=O)C2CCC2)C[C@@H]1C	nt	nt	1	nt	nt	nt	nt
C[C@H](CO)N1C[C@H](C)[C@H](CN(C)C(=O)Nc2ccnc(N3CCOCC3)c2)OCc2ccccc2-c2ccccc2C1=O	nt	110*	-1	?	85	4	24
O=S(=O)(c1ccccc1F)N1CCCCN2[C@H](CO)[C@@H](c3ccc(-c4ccncc4)cc3)[C@H]2C1	nt	85	0	nt	nt	nt	nt
CN(C)CCCOc1ccc(/C=N/NC(=O)CCCCCC(=O)NO)cc1	0	nt	nt	nt	nt	nt	nt
COc1ccc(S(=O)(=O)N(C)C[C@H]2OCCCC[C@H](C)Oc3ccc(NS(=O)(=O)c4ccc(Cl)cc4)cc3C(=O)N([C@@H](C)CO)C[C@@H]2C)cc1	nt	nt	-1	nt	nt	nt	nt
COc1ccc(NC(=O)N2CCCCN3[C@H](CO)[C@@H](c4ccc(C#Cc5ccccc5)cc4)[C@@H]3C2)cc1	nt	112*	nt	91	95	37*	104*
CC(C)C#Cc1ccc2c(c1)O[C@@H](CN(C)Cc1cccnc1)[C@H](C)CN([C@H](C)CO)S2(=O)=O	nt	100*	1	99*	92	40*	106*
Cc1ccccc1-c1ccc([C@H]2[C@@H](CO)N3CCCCN(S(=O)(=O)c4cn(C)cn4)C[C@H]23)cc1	nt	102*	0	61	14	8	44*
C[C@H](CO)N1C[C@H](C)[C@@H](CN(C)S(=O)(=O)c2ccc(F)cc2)OCCCC[C@H](C)Oc2ccc(NS(=O)(=O)c3ccc(F)cc3)cc2C1=O	0	98*	0	96*	40	66*	59*
COc1ccc(OC)c(NC(=O)CN(c2ccccc2Br)S(C)(=O)=O)c1	0	nt	nt	nt	nt	nt	nt
Cc1nc(-c2c(C(=O)NN)noc2C)cs1	0	nt	nt	nt	nt	nt	nt
SMILES	IDH1 mut inh	T cruzi growth-1	GASC1 inh	T cruzi growth-2	T cruzi growth-3	NIH3T3 tox	3T3 cytotox 2
CCCNC(=O)N1CC[C@@H]2[C@@H](CO)N(C)c3ccc(-c4ccc(F)cc4)cc3[C@@H]21	nt	64	1	nt	nt	nt	nt
Cc1cccc(-c2ccc([C@@H]3[C@H]4CN(C(=O)c5ccncc5)CCCCN4[C@H]3CO)cc2)c1	nt	31	-1	nt	nt	nt	nt
C[C@H]1CCCCO[C@@H](CN(C)CC2CCCCC2)[C@@H](C)CN([C@@H](C)CO)C(=O)c2cc(NC(=O)c3ccccc3)ccc2O1	-1	39	-3	nt	nt	nt	nt
COc1ccc(NC(=O)Nc2ccc3c(c2)C(=O)N([C@H](C)CO)C[C@@H](C)[C@@H](CN(C)Cc2ccccc2)OCCCC[C@@H](C)O3)cc1	nt	103*	-1	111*	83	8	53*
CN1c2ccc(-c3ccccc3F)cc2[C@H]2[C@H](CCN2C(=O)c2cccc(F)c2)[C@H]1CO	nt	?	0	107*	81	12	103*
Cc1ccc(Oc2coc3cc(OCC(=O)Nc4ccccc4C(F)(F)F)ccc3c2=O)cc1	0	nt	nt	nt	nt	nt	nt
O=C(CSc1nc2sccc2c(=O)[nH]1)Nc1ccccc1	0	nt	nt	nt	nt	nt	nt
C/C=C/c1cnc2c(c1)C(=O)N([C@H](C)CO)C[C@H](C)[C@H](CN(C)Cc1ccccc1F)O2	0	nt	-3	nt	nt	nt	nt
C[C@H](CO)N1C[C@H](C)[C@@H](CN(C)Cc2ccc(C(F)(F)F)cc2)OCCCC[C@H](C)Oc2ccc(N(C)C)cc2C1=O	-1	108*	-1	111*	95	-8	97*
CC(Nc1nc2ccccc2n1C)c1cc(Cl)ccc1O (centres undefined)	0	nt	nt	nt	nt	nt	nt
Fc1ccc(-c2ccc(C3[C@@H]4CN(Cc5cccc(F)c5)C[C@H]3N4)cc2)cc1 (some centres undefined)	nt	nt	2	nt	nt	nt	nt
COc1ccccc1/C=C/C(=O)N1CCCC(c2ccccc2)C1 (centres undefined)	-4	nt	nt	nt	nt	nt	nt
C[C@H]1CCCCO[C@H](CN(C)S(=O)(=O)c2ccc(Cl)cc2)[C@@H](C)CN([C@@H](C)CO)C(=O)c2cc(NC(=O)NC3CCCCC3)ccc2O1	2	87	-2	nt	nt	nt	nt
C[C@H]1CN([C@@H](C)CO)S(=O)(=O)c2ccc(C#CCN(C)C)cc2O[C@H]1CN(C)Cc1ccccc1	2	?	3	105*	64	22	39*
Cc1ccc(S(=O)(=O)N2CC[C@@H]3[C@H](CO)Nc4ccc(C#Cc5ccc(F)cc5)cc4[C@@H]32)cc1	nt	-11	-7	nt	nt	nt	nt
CCN(CC(=O)Nc1ccccc1F)S(=O)(=O)c1ccc2ccccc2c1	0	nt	nt	nt	nt	nt	nt
